HNF4A DNA FP: change in binding of human HNF4 alpha to DNA; hit rate 0.3% among 360,000; HNF4a-FITC DNA binding, fluorescence polarization, 1 h; AID 1224865; activity change, % at 10 µM; in the data active = activity change above about 30%, passing the limit was not always enough
aDG glyco up: increases alpha dystroglycan glycosylation. hit rate 0.22% among 360,000. Pro5-aDG cells, alpha-DG glycosylation AlphaScreen (IIH6); 0% Pro5, 100% B10-LARGE cell signal. activation, % at 10 µM. AID 624168;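 active = activation of at least 8% versus controls, or a plate z-score of at least 8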;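 also: Pro5 are CHO cells carrying HIG-tagged alpha-DG that lacks glycosylation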
CSN deneddyl inh: inhibitors of human CSN-mediated cullin deneddylation | Q92905 | hit rate 0.38% among 360,000 | Purified CSN, SCF-Nedd8-OG deneddylation, fluorescence polarization | inhibition, % at 12.5 µM | AID 651999;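 active = pattern-corrected inhibition above about 35%, with an unprinted fluorescence ratio check between 0.5 and 1.5, limit read from the data, passing the limit was not always enough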;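 also: 0% = enzyme with substrate and 100% = substrate without enzyme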
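Assay system: purified human Csn5 enzyme expressed in HEK293T cells; measure: % inhibition; also added: SCFSkp2-Nedd8OG substrate at 10 nM final; technique: fluorescence polarization; times: reaction 90 min, room temperature; medium: Tris buffer pH 7.5, NaCl, DTT, Tween-20, trehalose, ovalbumin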
Rev-erbA mod: modulates human Rev-erb alpha binding to DNA; P20393; Rev-erbα–FITC-DNA binding, fluorescence polarization, 90 min; activity, % at 10 µM; hit rate 0.79% among 370,000;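 active = activity above about 14%, limit read from the data; passing the limit was not always enough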;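 also: 0% = DMSO wells with 35 nM protein and 100% = DMSO wells with 750 nM protein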
Target sequence (P20393 whole entry, looked up): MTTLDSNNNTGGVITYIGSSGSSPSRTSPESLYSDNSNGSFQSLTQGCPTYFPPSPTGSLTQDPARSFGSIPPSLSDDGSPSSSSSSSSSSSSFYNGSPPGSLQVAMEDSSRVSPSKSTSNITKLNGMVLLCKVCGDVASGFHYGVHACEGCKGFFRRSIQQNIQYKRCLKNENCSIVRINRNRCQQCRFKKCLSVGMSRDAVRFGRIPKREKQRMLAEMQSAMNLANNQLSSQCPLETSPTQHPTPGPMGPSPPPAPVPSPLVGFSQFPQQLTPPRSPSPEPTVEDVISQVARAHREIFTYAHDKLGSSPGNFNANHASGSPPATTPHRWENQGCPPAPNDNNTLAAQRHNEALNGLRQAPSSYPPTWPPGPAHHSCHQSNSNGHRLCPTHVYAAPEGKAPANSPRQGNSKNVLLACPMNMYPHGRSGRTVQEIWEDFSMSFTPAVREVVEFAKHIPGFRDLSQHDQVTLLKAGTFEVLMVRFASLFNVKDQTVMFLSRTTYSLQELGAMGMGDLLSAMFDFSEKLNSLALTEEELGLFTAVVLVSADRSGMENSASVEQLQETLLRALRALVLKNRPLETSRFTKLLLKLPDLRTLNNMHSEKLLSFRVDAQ
aDG glyco conf: alpha-DG glycosylation activation, confirmation | shares compounds with aDG glyco up | Pro5-aDG cells, IIH6 AlphaLISA; scaled to LARGE-overexpressing B10 cells as 100% | activation, % at 10 µM (by protocol) | hit rate 17% among 600 | AID 651671;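 active = activation of at least 7% in one or more replicates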;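 also: cells exposed to compound for two days before detection; 0% = DMSO-treated Pro5 cells and 100% = DMSO-treated B10-LARGE cells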
Numbers without * were called inactive; nt = no result shown. This is a sample that favours compounds with a hit; in the whole collection about 1.5% have one here.

SMILES	HNF4A DNA FP	aDG glyco up	CSN deneddyl inh	Rev-erbA mod	aDG glyco conf
COC(=O)[C@]12C[C@H](CC(=O)NCc3cccs3)C(=O)N(Cc3ccco3)C1=C[C@H](C(C)C)O[C@@H]2C1CC1	nt	nt	nt	1.1	nt
C[C@H](CO)N1C[C@H](C)[C@@H](CN(C)S(=O)(=O)c2ccccc2)OCCCC[C@H](C)Oc2ccc(NC(=O)CCC(F)(F)F)cc2C1=O	-2.3	3.4*	-3.6	-0.6	-0.2
CCN1CCc2c(sc(NC(=O)c3ccc(S(=O)(=O)N4CCCC4)cc3)c2C(=O)NC)C1	5.9	46.6*	0.3	4.9	0.0
CCn1c(SCC(=O)Nc2ccccc2-c2ccccc2)nnc1-c1ccc(Cl)cc1	nt	nt	nt	-4.2	nt
CCOc1ccc(CCNC(=O)c2ccc3[nH]ccc3c2)cc1OCC	nt	nt	nt	-7.5	nt
CCOC(=O)c1csc(NC(=O)c2ccc(S(=O)(=O)N(C)C)cc2)n1	-0.9	-0.2	6.5	-2.6	nt
CSc1nc(-c2ccccc2)cc(C(F)(F)F)c1C#N	2.6	0.3	0.6	-6.3	nt
NC(=S)N/N=C/c1coc2c(ccc3ccccc32)c1=O	2.0	9.0*	12.5	-25.0	0.4
O=C(Nc1ccc(OC(=O)c2ccccc2)c(-c2nc3ccccc3s2)c1)c1ccccc1	9.8	0.2	-2.1	17.7	nt
CCN(CC)CCn1c(=N)n(CC(=O)c2ccc(C)cc2)c2ccccc21	-0.1	3.8*	-0.8	4.5	10.6*
CC(C)NC(=O)N(C)C[C@H]1Oc2ccc(NC(=O)Cc3ccccc3)cc2C(=O)N([C@H](C)CO)C[C@@H]1C	-0.9	9.5*	5.9	-2.9	-0.9
COC(=O)C1CN(Cc2ccc(C)cc2)CCS(=O)(=O)N1Cc1cn(Cc2ccc(Cl)cc2)nn1 (stereo not drawn)	nt	nt	nt	-3.1	nt
Oc1ccc(C[C@H]2CNC(=S)N2CC2CCCN2C[C@H](Cc2ccc(O)cc2)N2C[C@H](Cc3ccccc3)N(CC3CCCCC3)C2=S)cc1 (stereo partly drawn)	0.0	8.9*	4.5	-3.0	4.2
COc1ccccc1NC(=O)Nc1nc(C(N)Cc2ccccc2)cs1 (stereo not drawn)	-2.2	7.4*	-0.1	1.1	6.9*
O=C(Nc1ccnn1C1CCN(Cc2cccc(OCCO)c2)CC1)C1CC1	0.8	6.0*	3.7	-0.9	-0.7
COc1ccc(NC(=O)c2cc(-c3cc(OC)c(OC)c(OC)c3)nc3ccccc23)cc1OC	0.7	-0.3	-4.0	-0.6	nt
O=C(Nc1ccc2c(c1)Cc1ccccc1-2)NC1CCCCN(Cc2cccc(Cl)c2)C1=O (stereo not drawn)	nt	nt	nt	1.7	nt
O=C(CSCc1cccc(Br)c1)NC1CC1	0.0	5.3*	-4.2	-3.5	-0.1
CCN(CC(=O)Nc1c(F)cccc1F)C(=O)CCc1nc2sc3c(c2c(=O)[nH]1)CCCC3	2.4	0.4	27.3	-16.0	nt
N/C(=N\OC(=O)Nc1ccccc1)c1ncc([N+](=O)[O-])s1	3.4	2.8*	0.4	4.5	3.3*
CC1=C[C@]2(C[N+](Cc3ccccc3)=C(N)N2)n2c(=O)n(-c3ccccc3)c(=O)n2C1	nt	nt	nt	-1.0	nt
Cc1nn(C)c(C)c1/C=C/C(=O)c1ccc(Cl)cc1Cl	3.3	8.4*	10.2	7.2	1.7
COC(=O)[C@]12C[C@H](CC(=O)N3CCCCC3)C(=O)N(CCc3ccc(OC)c(OC)c3)C1=C[C@H](COCc1ccccc1)O[C@@H]2C	nt	nt	nt	3.0	nt
COc1ccc(-c2cc(-c3ccc(F)cc3)nc(N3CCN(C)CC3)n2)cc1	-1.2	15.0*	0.1	2.9	-0.1
NC(=O)c1c(N)[nH]c(C(=O)c2ccccc2)c1-c1ccccc1C(F)(F)F	nt	nt	nt	-0.3	nt
O=C(CSc1nc2ccccc2nc1N1CCCC1)Nc1ccc(Cl)cc1	-5.4	-0.3	-4.6	0.5	nt
Cn1nccc1C(=O)Nc1cc(Cl)ccc1Cl	1.8	2.7*	-0.9	-7.9	-0.7
CCOC(=O)c1sc(NC(=O)Nc2ccccc2F)nc1C	0.3	0.4	6.0	3.6	nt
c1ccc(-c2c[nH]c3cccc(-c4cc5ccccc5o4)c23)cc1	nt	nt	nt	-0.2	nt
